# TPT1 inh: C. albicans TPT1 enzyme inhibition | recombinant caTPT1, FP RNA substrate dephosphorylation | inhibition, % at 5 µM | 300,000 compounds, 0.81% hits | AID 1962;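 active = inhibition above the mean of all tested compounds plus 3 SD, set per screening campaign, cut at about 24% in these data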;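 note: plate controls were DMSO alone for no effect and ferristatin control at 100 nM for full effect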
# TbMetRS inhib: blocks T. brucei methionyl-tRNA synthetase activity | purified T. brucei MetRS, ATP depletion, Kinase-Glo luminescence | 360,000 compounds, 0.4% hits | inhibition, % at 11.9 µM;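 active = inhibition above a per-plate cutoff of the control wells' mean inhibition plus 3 SD, cut at about 5.5% in these data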;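 note: 0% = DMSO wells median and 100% = median of wells with control inhibitor compound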
#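 Material: parasite MetRS enzyme / Replication: singlicate, one well per compound / Signal: luminescence of leftover ATP / Schedule: 2 h aminoacylation at 25 °C after 15 min preincubation / Medium: HEPES-MgCl2-KCl buffer plus DTT, spermine, BSA, pyrophosphatase / Doses: 11.9 µM single point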
# HNF4A DNA FP: change in binding of human HNF4 alpha to DNA; HNF4a-FITC DNA binding, fluorescence polarization, 1 h; activity change, % at 10 µM; 360,000 compounds, 0.3% hits; AID 1224865; in the data active = activity change above about 30%, passing the limit was not always enough
# CSN inh: blocks human CSN-mediated cullin deneddylation; 360,000 compounds, 0.38% hits; AID 651999; Purified CSN, SCF-Nedd8-OG deneddylation, fluorescence polarization; inhibition, % at 12.5 µM; Q92905;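 active = pattern-corrected inhibition above about 35%, with an unprinted fluorescence ratio check between 0.5 and 1.5, limit read from the data, passing the limit was not always enough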;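 note: 0% = enzyme with substrate and 100% = substrate without enzyme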
#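 Test system: purified human Csn5 enzyme expressed in HEK293T cells. Amount: 0.24 nM enzyme. Reagent: SCFSkp2-Nedd8OG substrate at 10 nM final. Schedule: 90 min incubation of compound, enzyme and substrate at room temperature. Detection: fluorescence polarization. Read-out: % inhibition of substrate cleavage by Csn5.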
# IDE inh: inhibitors of human insulin-degrading enzyme in cells | 320,000 compounds, 0.41% hits | HEK cells, FAbetaB cleavage, fluorescence polarization | inhibition, % at 5.59 µM | P14735;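 active = percent inhibition above the average of all tested compounds plus 3 SD, set per screening campaign, cut at about 16% in these data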;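 note: IDE supplied by intact live HEK cells; FP after avidin binding of uncleaved biotin substrate so inhibition keeps polarization high; 0% = DMSO wells and 100% = 60 µM reference IDE inhibitor Ii1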
# Target sequence (P14735 whole entry, looked up): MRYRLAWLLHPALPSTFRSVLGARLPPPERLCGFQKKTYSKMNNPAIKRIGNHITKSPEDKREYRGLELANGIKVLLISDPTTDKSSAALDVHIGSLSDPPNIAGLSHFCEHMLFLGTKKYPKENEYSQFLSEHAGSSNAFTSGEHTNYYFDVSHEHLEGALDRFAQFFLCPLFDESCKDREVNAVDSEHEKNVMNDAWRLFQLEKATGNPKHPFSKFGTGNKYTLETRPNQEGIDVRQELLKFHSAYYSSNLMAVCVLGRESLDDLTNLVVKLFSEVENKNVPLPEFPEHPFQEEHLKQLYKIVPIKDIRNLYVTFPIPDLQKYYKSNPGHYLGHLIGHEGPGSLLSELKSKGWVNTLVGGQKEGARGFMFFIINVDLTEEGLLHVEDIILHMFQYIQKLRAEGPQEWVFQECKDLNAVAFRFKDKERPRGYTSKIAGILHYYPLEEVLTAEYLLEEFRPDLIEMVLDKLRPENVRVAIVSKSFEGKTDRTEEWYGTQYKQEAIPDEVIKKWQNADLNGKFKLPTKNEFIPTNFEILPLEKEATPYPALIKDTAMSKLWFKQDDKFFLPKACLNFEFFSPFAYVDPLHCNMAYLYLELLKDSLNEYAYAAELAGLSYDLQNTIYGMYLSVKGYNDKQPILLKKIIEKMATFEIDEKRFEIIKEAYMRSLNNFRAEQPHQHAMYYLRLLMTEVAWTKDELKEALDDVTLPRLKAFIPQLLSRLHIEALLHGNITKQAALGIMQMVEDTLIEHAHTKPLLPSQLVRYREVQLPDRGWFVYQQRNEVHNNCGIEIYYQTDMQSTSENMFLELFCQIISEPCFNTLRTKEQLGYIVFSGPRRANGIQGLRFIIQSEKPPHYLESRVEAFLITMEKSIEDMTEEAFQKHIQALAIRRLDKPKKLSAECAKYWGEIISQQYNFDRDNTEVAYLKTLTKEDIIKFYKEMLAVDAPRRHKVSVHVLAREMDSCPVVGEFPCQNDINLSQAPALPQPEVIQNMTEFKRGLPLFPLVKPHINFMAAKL
# IDE cell activ: activators of human insulin-degrading enzyme in cells; AID 493087; 340,000 compounds, 0.073% hits; P14735; activation, % at 5.96 µM; HEK cells, FAbeta-B cleavage, fluorescence polarization; 0% vehicle, 100% cell-free pure enzyme wells;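 active = activation above the mean of all tested compounds plus 3 SD, set per screening campaign, cut at about 17% in these data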
# IDE inh confirm: confirmation of human insulin-degrading enzyme inhibitors in cells; shares compounds with IDE inh; HEK cells, FAbetaB cleavage, fluorescence polarization; 1,200 compounds, 51% hits; inhibition, % at 5.59 µM;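 active = mean inhibition across triplicate wells above the cutoff set by the earlier primary insulin-degrading enzyme screen, cut at about 16% in these data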;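 note: 0% = DMSO wells and 100% = 60 µM reference IDE inhibitor Ii1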
# HEK cytotox: counter-screen for IDE inhibitors: cytotoxicity in HEK cells; inhibition, % at 5.59 µM; HEK293 cytotoxicity, ATP luminescence; 1,200 compounds, 28% hits; shares compounds with IDE inh; in the data active = inhibition above about 22%;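 note: 0% = vehicle wells and 100% = reference cytotoxic drug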
# IDE FP artifact: fluorescence interference counter-screen for IDE inhibitors; shares compounds with IDE inh; FP counterscreen for fluorescent artifacts, IDE probe project; IC50, µM; 30 tested, under 10 active; call rule not given here
# The depositor's hits bear a star; . = no result shown. Rows were chosen to be rich in hits. Some 1.7% of all compounds tested hit in one or more screens of this group.
SMILES,TPT1 inh,TbMetRS inhib,HNF4A DNA FP,CSN inh,IDE inh,IDE cell activ,IDE inh confirm,HEK cytotox,others
Cc1cc(C)c2oc(C(=O)Nc3ccc(S(=O)(=O)Nc4nccs4)cc3)cc(=O)c2c1,2,1,0,1,22*,-18,14,4,
O=C(c1ccccc1)c1ccc(O)cc1O,-20,-1,-105,-78,19*,-26,40*,5,
N#CC1(NC(=O)CN2C(=O)c3ccc([N+](=O)[O-])cc3C2=O)CCCCC1,-1,0,0,-3,0,6,.,.,
COc1cccc(/C=N/Nc2ncnc3c2[nH]c2ccc(C)cc23)c1OC,3,-1,52*,68*,63*,-45,59*,14,
CC(=O)Oc1c(-c2ccco2)oc2ccccc2c1=O,-3,0,-4,8,77*,-95,104*,8,
O=C(Nc1ccccc1)N1CCN(c2nc3ccccc3s2)CC1,-3,0,-2,-4,18*,-19,4,30*,
CCCCCN(C(=O)CCC(=O)OCC(=O)c1ccc(C(C)CC)cc1)c1c(N)n(CCCC)c(=O)[nH]c1=O (stereo not given),2,-1,4,0,17*,-4,10,13,
C=CCn1c(SCC(=O)N2CCOCC2)nc2sc(CC)cc2c1=O,.,0,-2,-3,7,-7,.,.,
CC(=O)N/C(=C\c1ccccc1)C(=O)OCC(=O)NC(C)C12CC3CC(CC(C3)C1)C2 (stereo not given),0,0,0,4,17*,-1,-5,15,
C/C(=N\Nc1ccc([N+](=O)[O-])cc1)c1ccc(-n2nncc2C)cc1,24,0,21,45,-3,0,.,.,
Cc1ccc(N2CC(C(=O)Nc3cccc(S(=O)(=O)N4CCOCC4)c3)CC2=O)cc1 (stereo not given),.,0,2,-6,.,.,.,.,
O=C(c1ccc2ncsc2c1)N1CCN(c2nc3ccccc3s2)CC1,-4,0,-1,1,25*,-18,13,42*,
O=C1CSC(=S)N1CC1CCCO1 (stereo not given),4,0,1,7,18*,-9,14,11,
CCOc1ccc(Nc2ccnc3cc(Cl)ccc23)cc1,-2,4,1,-4,17*,-16,15,36*,
CCCC(=O)NC(c1ccc(Cl)cc1)c1ccc2cccnc2c1O (stereo not given),-2,2,2,2,-5,-2,.,.,
COc1cccc(NC(=O)COC(=O)/C=C/c2c(C)nn(-c3ccccc3)c2C)c1,.,0,2,-2,25*,-17,21*,11,
COc1ccc(NC(=O)Cn2c3ccc(OC)cc3c3nc4n(c(=O)c32)CCS4)cc1,5,0,0,2,-2,7,.,.,
O=C(CC[C@H]1O[C@@H](n2ccc(=O)[nH]c2=O)[C@H](O)[C@@H]1O)NCC1CCCO1 (stereo not given in full),.,0,1,5,.,.,.,.,
CCNc1nnc(CSc2nc3ccccc3s2)s1,0,0,3,0,17*,-7,9,8,
N#CC1=C(N)Oc2cc(N)ccc2C1c1ccc(F)cc1 (stereo not given),1,2,0,4,2,2,.,.,
COc1ccc(Br)cc1/C=N/NC(=O)CNC(=O)C1COc2ccccc2O1 (stereo not given),-4,0,4,-4,30*,-22,23*,2,
CCC(C)[C@H]1CNCCN1CCc1cccc(F)c1 (stereo not given in full),1,0,2,-7,-1,6,.,.,
CCOc1ccc(/C=N/NC(=O)c2nnn(-c3nonc3N)c2-c2ccc(OCC)cc2)cc1,-4,-1,0,-1,22*,4,4,7,
COc1cc(/C=C(\C#N)C(=O)NCc2cccs2)ccc1O,11,0,-2,9,34*,-41,45*,9,
COc1cccc(CN(C)C(=O)C2CC(=O)N(c3ccc4c(c3)OCCO4)C2)c1 (stereo not given),-1,0,-2,-6,2,2,.,.,
SMILES,TPT1 inh,TbMetRS inhib,HNF4A DNA FP,CSN inh,IDE inh,IDE cell activ,IDE inh confirm,HEK cytotox,others
O=c1c2ccccc2sn1-c1cc(S(=O)(=O)N2CCOCC2)ccc1N1CCOCC1,2,0,1,4,59*,-32,59*,17,IDE FP artifact=>55
CC(C)(C)NC(=O)/C(=C\c1ccc(Br)cc1)NC(=O)c1cccs1,0,0,-3,0,-1,3,.,.,
COc1ccc(S(=O)(=O)N2CCC3(CC2)OCCN3S(=O)(=O)c2cccs2)cc1OC,-1,-1,-3,-9,10,-3,.,.,
Cc1ccc(-n2sc3ccccc3c2=O)cc1,-2,1,-3,-1,97*,-51,32*,99*,
COc1ccc(CN2C(=O)C(CC(=O)NCc3cccs3)CC(C(=O)N(C)C)=C2C)cc1 (stereo not given),.,-1,1,-4,.,.,.,.,
CS(=O)(=O)c1ccc(C(=O)Nc2cc(S(C)(=O)=O)ccc2Cl)cc1,-4,1,1,2,-7,1,.,.,
CCCCNC(=O)c1cnc(Cc2c[nH]c3ccccc23)c(I)c1,.,1,0,14,.,.,.,.,
C[C@H](NC(=O)c1nc[nH]c1C(=O)N[C@@H](C)c1ccccc1)C(=O)OC(C)(C)C,0,0,2,-1,0,0,.,.,
O=C(NN=Cc1c(O)ccc2ccccc12)c1ccc2c(c1)OCO2,.,0,3,6,30*,-35,54*,112*,
O=C(O)C(c1ccccc1)N1C(=O)/C(=C\c2ccc(O)c(O)c2)SC1=S (stereo not given),13,1,-3,129,67*,-55,84*,12,
CCCCC(=O)NC(c1ccc(Cl)cc1)c1ccc2cccnc2c1O (stereo not given),0,-1,0,-7,19*,-6,4,99*,
CCC(=O)NC(c1ccco1)c1cc(Cl)c2ccccc2c1O (stereo not given),.,0,-4,-9,16*,-9,9,12,
Cc1ccc(NC(=O)COC(=O)Cn2ccc(=O)[nH]c2=O)cc1C,.,0,-4,-2,0,2,.,.,

# Screening data: PubChem BioAssay, several laboratories
